Results collected from several papers.
Lines come from different studies, so protocols differ.
Target: Serine/threonine-protein kinase ULK3 (ULK3, Homo sapiens, UniProt Q6PHR2)
Residues used in one study (Q6PHR2 1-472): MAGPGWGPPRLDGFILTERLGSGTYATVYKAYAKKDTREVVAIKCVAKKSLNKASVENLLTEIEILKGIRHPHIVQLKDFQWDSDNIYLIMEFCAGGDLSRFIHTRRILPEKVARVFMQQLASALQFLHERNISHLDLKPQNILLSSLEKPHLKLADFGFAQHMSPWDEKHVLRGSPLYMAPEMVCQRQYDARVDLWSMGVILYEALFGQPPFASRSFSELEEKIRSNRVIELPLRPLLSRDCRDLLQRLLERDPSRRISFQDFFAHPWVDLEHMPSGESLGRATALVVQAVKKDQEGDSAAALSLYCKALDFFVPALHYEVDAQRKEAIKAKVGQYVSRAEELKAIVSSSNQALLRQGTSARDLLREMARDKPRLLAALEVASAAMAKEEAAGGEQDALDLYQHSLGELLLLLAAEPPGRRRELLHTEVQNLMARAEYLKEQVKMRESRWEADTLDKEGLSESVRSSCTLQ

SMILES	assay	conditions	remaining binding
CN(C)c1ncnc(-c2ccc3nc(Nc4cc(CN5CCN(C(=O)CC(F)(F)F)CC5)ccn4)[nH]c3c2)c1Cl	cell-free assay, competition with immobilised ligand	1 µM	61%
FC(F)(F)Oc1cccc(-c2cnc3ccc(-c4ccncc4)nn23)c1	binding, competition with immobilised ligand	5 µM	45%
O=C(c1ccc(Nc2ncc(Cl)c(-c3cc4ccccc4s3)n2)cc1)N1CCC(N2CCCC2)CC1	binding, competition with immobilised ligand	1 µM	0.2%
N[C@H]1CCN(c2nccc(-c3cnn4ncccc34)n2)C1	binding	1 µM	86%
CC(=O)Nc1c(C(C)=O)c(=O)n(C)c2nc(-c3ccc(Cl)cc3Cl)c(-c3ccc(Cl)cc3)cc12	cell-free assay, competition with immobilised ligand	1 µM	75%
O=C(c1ccc(Nc2ncc(Cl)c(-c3ccc(Cl)s3)n2)cc1)N1CCC(N2CCCC2)CC1	binding, competition with immobilised ligand	1 µM	0.1%
COc1ncc2cc3ccccc3nc2c1C#N	cell-free assay, competition with immobilised ligand	5 µM	91%
O=C(NCCCN1CCOCC1)c1ccc(Nc2nccc(-c3cc4ccccc4s3)n2)cc1	binding, competition with immobilised ligand	1 µM	3.2%
Cc1cc(-c2cc(C(F)(F)F)ccc2O[C@H]2C[C@@]2(CNS(=O)(=O)c2ccc([N+](=O)[O-])cc2)c2ccc(F)cc2F)[nH]n1	cell-free assay, competition with immobilised ligand	0.3 µM	9.8%
Cn1nc(C(=O)NCc2ccc(C(=O)O)cc2)cc1-c1ccc2[nH]ccc2c1	cell-free assay, competition with immobilised ligand	0.1 µM	99%
O=C(Nc1c[nH]nc1C(=O)NC1CCNCC1)c1cc(F)cc(F)c1	binding, competition with immobilised ligand	1 µM	100%
CC1CCCN1c1nccc(-c2cnn3ncccc23)n1 (centres unmarked)	binding	1 µM	100%
O=C(O)[C@H]1[C@H](Cn2nnc3ccccc3c2=O)CC[C@@H]1C(=O)c1ccc(OCCC2CCOCC2)cc1	cell-free assay, competition with immobilised ligand	1 µM	85%
CCN1CCN(Cc2ccc(C(=O)Nc3ccc(C)c(Oc4ccc5c(c4)CC(=O)N5)c3)cc2C(F)(F)F)CC1	binding, competition with immobilised ligand	1 µM	100%
CN(CCCC(F)(F)F)c1nccc(-c2cnn3ncccc23)n1	binding	1 µM	94%
O=C(Nc1cccnn1)N1CC(C/C=C/c2cncc(Oc3ccc(C(F)(F)F)cn3)n2)C1	cell-free assay, competition with immobilised ligand	1 µM	82%
C[C@@H]1CCN(c2nccc(-c3cnn4ncccc34)n2)C1	binding	1 µM	80%
CS(=O)(=O)N1CCCC(NC(=O)[C@H](CCC2CCCCC2)NC(=O)c2ccc(CNC(=O)c3cnc4ccccn34)cc2)C1 (some centres unmarked)	cell-free assay, competition with immobilised ligand	0.1 µM	100%
F[C@@H]1CCN(c2nccc(-c3cnn4ncccc34)n2)C1	binding	1 µM	100%
COc1cnc(Nc2cccc(S(N)(=O)=O)c2)nc1N1CCN(c2ccccc2)CC1	binding, competition with immobilised ligand	1 µM	79%
